Columns and labels:
[1] = target: T1, Proteasome subunit beta type-8 (Homo sapiens, UniProt P28062); test: Inhibition of human 20S proteasome subunit beta-5i using Ac-ANW-AMC as substrate and measured every 30 secs for 30 mins by microtiter plate assay; conditions: for inhibition (INH): human, 0.5 h
T1 sequence (P28062 whole entry): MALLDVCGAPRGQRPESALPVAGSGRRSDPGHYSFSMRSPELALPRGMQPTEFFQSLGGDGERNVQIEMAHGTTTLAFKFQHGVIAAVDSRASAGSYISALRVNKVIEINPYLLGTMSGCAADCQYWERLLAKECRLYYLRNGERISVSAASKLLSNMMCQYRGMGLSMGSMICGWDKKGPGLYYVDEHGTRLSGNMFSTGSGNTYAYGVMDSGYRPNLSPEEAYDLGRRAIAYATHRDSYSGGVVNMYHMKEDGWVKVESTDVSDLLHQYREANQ
Summary of the method: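 Human immunoproteasome (i-20S) run in HEPES pH 7.5 buffer with EDTA and BSA, substrate Ac-ANW-AMC at 15 µM, 25 °C. Inhibitor given as a three-fold dilution series, DMSO under 0.5% final. Fluorescence 340/460 nm followed every 30 s for 30 min. IC50 fitted from rates against log inhibitor concentration; triplicate, at least three independent experiments.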

[2] = target: T2, Proteasome Macropain subunit MB1 (Homo sapiens, UniProt P28074); test: Inhibition of human 20S proteasome beta-5c subunit using Suc-LLVY-AMC as substrate and measured every 30 secs for 30 mins by microtiter plate assay; conditions: for inhibition (INH): human, 0.5 h
T2 sequence (P28074 whole entry): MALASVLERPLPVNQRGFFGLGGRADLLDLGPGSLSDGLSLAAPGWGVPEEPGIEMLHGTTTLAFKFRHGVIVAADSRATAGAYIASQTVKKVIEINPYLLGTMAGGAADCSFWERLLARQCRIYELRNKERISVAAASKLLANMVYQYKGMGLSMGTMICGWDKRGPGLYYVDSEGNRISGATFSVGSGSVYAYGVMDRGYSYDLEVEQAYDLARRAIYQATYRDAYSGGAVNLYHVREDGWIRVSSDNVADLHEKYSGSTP
Summary of the method: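 Human constitutive 20S, purchased, 0.8 nM in the enzyme solution. Buffer: 20 mM HEPES pH 7.5, 0.5 mM EDTA, 0.1 mg/mL BSA, 0.02% SDS. Suc-LLVY-AMC at 25 µM final, 25 °C, three-fold inhibitor dilutions. Fluorescence 340/460 nm read every 30 s for 30 min. IC50 from a log-concentration rate fit against negative and positive controls; triplicate, at least three independent experiments.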

[3] = Solubility of the compound; type: physicochemical

SMILES: Cc1cc(C(=O)N[C@@H](CC(=O)N2CCCC[C@@H]2C)C(=O)N[C@@H](C)C(=O)NCc2ccc(F)cc2F)no1
- IC50 [1]: 0.026 µM
- inhibition (INH) [1]: Dose-dependent effect
- IC50 [2]: 1.41 µM
- inhibition (INH) [2]: Dose-dependent effect
- solubility [3]: Soluble

SMILES: Cc1cc(C(=O)N[C@@H](CC(=O)N2CCC[C@@H]2c2ccccc2)C(=O)N[C@@H](C)C(=O)NCc2c(F)cccc2F)no1
- IC50 [1]: 20.1 µM
- inhibition (INH) [1]: Dose-dependent effect
- IC50 [2]: > 100 µM
- inhibition (INH) [2]: Dose-dependent effect

SMILES: Cc1cc(C(=O)N[C@@H](CC(=O)N2CCC[C@@H]2c2ccccc2)C(=O)N[C@@H](C)c2ncc(-c3ccccc3)[nH]2)no1
- IC50 [1]: > 100 µM
- IC50 [2]: > 100 µM

SMILES: Cc1cc(C(=O)N[C@@H](CC(=O)N2CCC[C@@H]2c2ccccc2)C(=O)N[C@@H](C)c2ncc(-c3ccccc3F)[nH]2)no1
- IC50 [1]: > 100 µM
- IC50 [2]: > 100 µM

SMILES: Cc1cc(C(=O)N[C@@H](CC(=O)N2CCC[C@@H]2c2ccccc2)C(=O)N[C@@H](C)C(=O)NCc2ccc(F)cc2F)no1
- IC50 [1]: 7.89 µM
- inhibition (INH) [1]: Dose-dependent effect
- IC50 [2]: > 100 µM
- inhibition (INH) [2]: Dose-dependent effect

SMILES: COc1ccccc1CNC(=O)[C@H](C)NC(=O)[C@H](CC(=O)N1CCC[C@@H]1c1ccccc1)NC(=O)c1cc(C)on1
- IC50 [1]: > 100 µM
- inhibition (INH) [1]: Dose-dependent effect
- IC50 [2]: > 100 µM
- inhibition (INH) [2]: Dose-dependent effect

SMILES: Cc1cc(C(=O)N[C@@H](CC(=O)N2CCC[C@@H]2c2ccccc2)C(=O)N[C@@H](C)c2ncc(-c3ccc(F)cc3F)[nH]2)no1
- IC50 [1]: > 100 µM
- IC50 [2]: > 100 µM

Source: ChEMBL document CHEMBL4414599, “Selective Phenylimidazole-Based Inhibitors of the Mycobacterium tuberculosis Proteasome” (J Med Chem, 2019)
